Laboratory results as given in ChEMBL document CHEMBL3994573, “Cytotoxic Lanostanoids from Poria cocos” (J Nat Prod, 2016).

Key:
Assay type in all cases: functional, cell-based
MOLT-4 = experiment: Antiproliferative activity against human MOLT4 cells after 72 hrs by MTT assay; conditions: MOLT-4, 72 h
Summary of the method: (§1)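 Leukemia cells (ATCC) grown in RPMI-1640 with 10% FCS, 2 mM glutamine, penicillin/streptomycin at 37 °C, 5% CO2. Seeded at 4 × 10^4 per well. Exposed 72 h to 1.25, 2.5, 5, 10 and 20 μg/mL (DMSO under 0.02%). MTT formazan dissolved in DMSO, read as OD570 − OD620. IC50 = concentration giving half the control absorbance. n = 4 wells per experiment, four separate experiments, ± SD.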

HL-60 = experiment: Antiproliferative activity against human HL60 cells after 72 hrs by MTT assay; conditions: HL-60, 72 h; summary of the method: as §1
K562 = experiment: Antiproliferative activity against human K562 cells after 72 hrs by MTT assay; conditions: K562, 72 h; summary of the method: as §1
CCRF-CEM = experiment: Antiproliferative activity against human CCRF-CEM cells after 72 hrs by MTT assay; summary of the method: as §1

| IC50 (MOLT-4) | IC50 (HL-60) | IC50 (K562) | IC50 (CCRF-CEM) | SMILES |
| --- | --- | --- | --- | --- |
| > 40 µM | > 40 µM | > 40 µM | > 40 µM | C=C(CC[C@@H](C(=O)O)[C@H]1[C@H](O)C[C@@]2(C)C3=CC=C4C(C)(C)C(=O)CC[C@]4(C)C3=CC[C@]12C)C(C)C |
| > 40 µM | > 40 µM | > 40 µM | > 40 µM | C=C(CC[C@@H](C(=O)O)[C@H]1[C@H](O)C[C@@]2(C)C3=C(CC[C@]12C)[C@@]1(C)CC[C@H](O)C(C)(C)[C@@H]1CC3=O)C(C)C |
| > 40 µM | > 40 µM | > 40 µM | > 40 µM | CC(C)C(=O)CC[C@@H](C(=O)O)[C@H]1[C@H](O)C[C@@]2(C)C3=CC[C@H]4C(C)(C)[C@@H](O)CC[C@]4(C)C3=CC[C@]12C |
| > 40 µM | > 40 µM | > 40 µM | > 40 µM | CC(C)=CCC[C@@H](C(=O)O)[C@H]1[C@H](O)C[C@@]2(C)C3=C(CC[C@]12C)[C@@]1(C)CC[C@H](O)C(C)(C)[C@@H]1CC3 |
| > 40 µM | > 40 µM | > 40 µM | > 40 µM | C=C(CC[C@@H](C(=O)O)[C@H]1[C@H](O)C[C@@]2(C)C3=CC[C@@H](C(=C)C)[C@](C)(CCC(=O)O)C3=CC[C@]12C)C(C)C [PORICOIC ACID A] |
| 0.01 µM | 0.01 µM | 0.5 µM | 0.01 µM | COc1cccc2c1C(=O)c1c(O)c3c(c(O)c1C2=O)C[C@@](O)(C(=O)CO)C[C@@H]3O[C@H]1C[C@H](N)[C@H](O)[C@H](C)O1 [DOXORUBICIN] |
| > 40 µM | > 40 µM | > 40 µM | > 40 µM | C=C(CC[C@@H](C(=O)O)[C@H]1[C@H](O)C[C@@]2(C)C3=C(CC[C@]12C)[C@@]1(C)CC[C@@H](O)C(C)(C)[C@@H]1CC3=O)C(C)C |
| > 40 µM | > 40 µM | > 40 µM | > 40 µM | CC(C)C(=O)CC[C@@H](C(=O)O)[C@H]1[C@H](O)C[C@@]2(C)C3=CC[C@H]4C(C)(C)[C@H](O)CC[C@]4(C)C3=CC[C@]12C |
| > 40 µM | > 40 µM | > 40 µM | > 40 µM | C=C(C)C(=O)CC[C@@H](C(=O)O)[C@H]1[C@H](O)C[C@@]2(C)C3=C(CC[C@]12C)[C@@]1(C)CC[C@H](O)C(C)(C)[C@@H]1CC3 |

The remaining lines, values behind:

| SMILES | IC50 (MOLT-4) | IC50 (HL-60) | IC50 (K562) | IC50 (CCRF-CEM) |
| --- | --- | --- | --- | --- |
| C=C(CC[C@@H](C(=O)O)[C@H]1CC[C@@]2(C)C3=CC[C@H]4C(C)(C)[C@@H](O)CC[C@]4(C)C3=CC[C@]12C)C(C)C [DEHYDROEBURICOIC ACID] | 14.3 µM | 6 µM | 25.6 µM | 6.3 µM |
| CC(C)=CCC[C@@H](C(=O)O)[C@H]1[C@H](O)C[C@@]2(C)C3=CC[C@H]4C(C)(C)[C@@H](O)CC[C@]4(C)C3=CC[C@]12C | > 40 µM | > 40 µM | > 40 µM | > 40 µM |
| C=C(CC[C@@H](C(=O)O)[C@H]1[C@H](O)C[C@@]2(C)C3=CC[C@H]4C(C)(C)C(=O)CC[C@]4(C)C3=CC[C@]12C)C(C)C [POLYPORENIC ACID B] | 27.6 µM | 31.8 µM | 26.3 µM | 25.5 µM |
| C=C(CC[C@@H](C(=O)O)[C@H]1[C@H](O)C[C@@]2(C)[C@]34C=C[C@@]5(OO3)C(C)(C)[C@@H](O)CC[C@]5(C)C4=CC[C@]12C)C(C)C | > 40 µM | > 40 µM | > 40 µM | > 40 µM |
| C=C(CC[C@@H](C(=O)O)[C@H]1[C@H](O)C[C@@]2(C)C3=CC[C@H]4C(C)(C)[C@H](O)CC[C@]4(C)C3=CC[C@]12C)C(C)C | > 40 µM | > 40 µM | > 40 µM | > 40 µM |
| C=C(CC[C@@H](C(=O)O)[C@H]1[C@H](O)C[C@@]2(C)C3=CC[C@H]4C(C)(C)[C@@H](OC(C)=O)CC[C@]4(C)C3=CC[C@]12C)C(C)C | 13.8 µM | 7.3 µM | 18.6 µM | 2.7 µM |
| C=C(CC[C@@H](C(=O)O)[C@H]1[C@H](O)C[C@@]2(C)C3=CCC4[C@](C)(CC[C@H](O)[C@]4(C)CO)C3=CC[C@]12C)C(C)C (stereo partly specified) | > 40 µM | > 40 µM | > 40 µM | > 40 µM |
| C=C(CC[C@@H](C(=O)O)[C@H]1[C@H](O)C[C@@]2(C)[C@]34C=C[C@@]5(OO3)C(C)(C)[C@@H](OC(=O)CO)CC[C@]5(C)C4=CC[C@]12C)C(C)C | > 40 µM | > 40 µM | > 40 µM | > 40 µM |
| C=C(CC[C@@H](C(=O)O)[C@H]1[C@H](O)C[C@@]2(C)C3=CC[C@H]4C(C)(C)[C@@H](O)CC[C@]4(C)C3=CC[C@]12C)C(C)C [DEHYDROTUMULOSIC ACID] | > 40 µM | > 40 µM | > 40 µM | > 40 µM |
| CC(C)=CCC[C@@H](C(=O)O)[C@H]1CC[C@@]2(C)C3=CC[C@H]4C(C)(C)[C@@H](O)CC[C@]4(C)C3=CC[C@]12C [DEHYDROTRAMETENOLIC ACID] | 16.2 µM | 20 µM | 14.8 µM | 13.1 µM |
